FXIa inh 1536 – inhibitors of human coagulation factor XIa; P03951; purified FXIa, Boc-Glu-Ala-Arg-AMC fluorogenic substrate; inhibition, % at 5 µM; 220,000 tested, 0.14% active;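 active means inhibition of at least 40%; inactive means inhibition below 40%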;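 further: fluorescence of freed AMC excited at 355 nm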
FXIIa inh 1536 – inhibitors of human coagulation factor XIIa; P00748; purified FXIIa, Boc-QGR-AMC fluorogenic substrate, 2 h; inhibition, % at 5 µM; 220,000 tested, 0.3% active; AID 800; in the data active means inhibition above about 40%
EP2 mod – modulates human prostaglandin E2 receptor EP2 signaling | P43116 | EP2-expressing cells, cAMP HTRF FRET, PGE2 co-stimulation | induction, % at 25 µM | 260,000 tested, 0.83% active | AID 940;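 active means compounds whose cAMP rise, as percent of the full-agonist control response, exceeds 60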;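 further: rat C6 glioma line stably carrying human EP2 under a CMV promoter; the protocol text gives 20 µM as final concentration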
Target sequence (P43116 whole entry, looked up): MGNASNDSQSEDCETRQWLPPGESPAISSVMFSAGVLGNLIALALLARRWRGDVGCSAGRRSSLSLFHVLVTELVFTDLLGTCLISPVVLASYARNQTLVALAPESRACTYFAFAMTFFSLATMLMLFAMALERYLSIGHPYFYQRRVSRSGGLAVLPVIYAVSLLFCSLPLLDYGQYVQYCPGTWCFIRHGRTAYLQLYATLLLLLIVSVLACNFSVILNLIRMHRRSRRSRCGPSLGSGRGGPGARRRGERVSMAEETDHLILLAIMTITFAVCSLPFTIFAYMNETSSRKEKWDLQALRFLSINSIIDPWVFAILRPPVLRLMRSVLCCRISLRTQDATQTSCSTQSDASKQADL
Thrombin inh – blocks human thrombin protease activity. P00734. alpha-thrombin, Boc-VPR-AMC fluorogenic substrate cleavage. inhibition, % at 5 µM. 220,000 tested, 0.26% active;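 active means inhibition at or above 40%; inactive means inhibition below 40%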
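Material: human alpha-thrombin protein. Incubation: reaction at ambient temperature. Technique: fluorescence of released AMC, ex 355 nm, em 460 nm. Control set: no-compound enzyme wells and no-enzyme blanks. Also added: Boc-VPR-AMC substrate, 15 µM final. Buffer or medium: pH 7.5 Tris (50 mM) with NaCl 150 mM, Tween 20 0.05%.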
KLK5 inh – blocks human kallikrein 5 protease activity; Q9Y337; recombinant hK5, fluorogenic AMC substrate cleavage; inhibition, % at 5 µM; 210,000 tested, 0.59% active;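 active means inhibition of 40% or more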
Target sequence (Q9Y337 67-293 limits assumed): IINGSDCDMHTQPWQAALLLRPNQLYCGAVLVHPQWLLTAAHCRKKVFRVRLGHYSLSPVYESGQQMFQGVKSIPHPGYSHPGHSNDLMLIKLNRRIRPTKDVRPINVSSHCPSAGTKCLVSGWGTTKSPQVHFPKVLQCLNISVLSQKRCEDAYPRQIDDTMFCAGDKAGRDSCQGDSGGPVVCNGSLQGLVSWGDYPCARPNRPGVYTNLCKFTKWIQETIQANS
EP2 antag – blocks the human prostaglandin E2 receptor EP2. C6 glioma cells expressing human EP2, cAMP TR-FRET; cells stimulated with saturating PGE2. inhibition, % at 25 µM. 260,000 tested, 0.52% active;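 active means percent inhibition above 40 after rounding to a whole number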;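 further: rat C6 glioma host cells with rolipram phosphodiesterase inhibitor present; the protocol text gives 20 µM as final concentration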
EP2 confirm – human EP2 receptor cAMP induction, negative in counter-screens; AID 1080; C6 glioma EP2 cells, cAMP HTRF induction; plus low (about EC15) PGE2 agonist; shares compounds with EP2 mod; 1,300 tested, 47% active; calls only at 20 µM (by protocol);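 active means cAMP induction above 50% in the main assay while under 30% in all four parallel counter assays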;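 further: rat C6 glioma cells stably expressing human EP2 receptor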
Each line names hits and unclear results; the compound was inactive in the other large screens (follow-up assays come after a bar, where shown); ! = not confirmed by another sample. This is a sample that favours compounds with a hit; in the whole collection about 2.1% have one here.

CCn1c(/C=C/c2ccccc2C)nc2ccccc2c1=O	none
CN1C(=O)/C(=C/c2ccccc2OCc2cccc(F)c2)N(C)C1=S	EP2 mod 70 | EP2 confirm active
Cc1cccc(C)c1OCC(=O)NNC(=O)c1ccoc1C	none
CCOc1ccc(CCNC(=O)c2cc3c(C)nccc3[nH]c2=O)cc1OCC	none (no result: KLK5 inh)
CCN1CCN(C(c2ccc(Cl)cc2)c2nnnn2Cc2ccc3c(c2)OCO3)CC1 (stereo unspecified)	none (no result: FXIa inh 1536, FXIIa inh 1536, Thrombin inh, KLK5 inh)
O=C(CN1N=C(c2ccccc2)Cn2c(cc3sccc32)C1=O)N1CCCC1	none (no result: FXIa inh 1536, FXIIa inh 1536, Thrombin inh, KLK5 inh, EP2 antag)
CC1=C(C(=O)OCc2ccccc2)C(c2ccc(Cl)cc2Cl)NC(=O)N1CCCCCC(=O)O (stereo unspecified)	EP2 mod 66.0 | EP2 confirm inactive
CCOC(=O)C1CCCN(c2c(C(=O)c3ccccc3)cnc3ccc(OC)cc23)C1 (stereo unspecified)	EP2 mod 68.2 | EP2 confirm inactive
COC(=O)c1c(NC(=S)NN2CCOCC2)sc2c1CCCC2	none | EP2 confirm inactive
Cc1ccc(S(=O)(=O)N(CC(=O)Nc2ccccc2-c2ccccc2)c2ccc(C)cc2C)cc1	none
Cc1ccccc1-n1c(Cn2c(=O)sc3ccccc32)nnc1SCC(=O)N1CCCC1	none (no result: EP2 antag) | EP2 confirm inactive
Fc1cccc(COc2ccccc2C(=S)N2CCCC2)c1	none
CCOC(=O)c1c(-c2cccs2)csc1NC(=O)c1ccncc1	none
Cc1cc2ccccn2c1C(=O)c1ccc(Cl)cc1	EP2 mod 65 | EP2 confirm inactive
Cc1ccccc1/C=C/c1nc2ccccc2c(=O)n1CCc1ccccc1	EP2 mod 70.6 | EP2 confirm active
COc1ccc(CCNC(=O)CN2C(=O)C(C)Oc3ccccc32)cc1OC (stereo unspecified)	none (no result: FXIa inh 1536, FXIIa inh 1536, Thrombin inh, KLK5 inh)
Cn1c(SCC(=O)O)nnc1-c1ccccc1O	none (no result: FXIa inh 1536, FXIIa inh 1536, Thrombin inh, KLK5 inh)
CCN(CC)CCN1C(=O)c2ccccc2NC1c1ccc(F)cc1 (stereo unspecified)	none
CCOc1ccc(OCC)c(NC(=O)CN2CCN(CC)CC2)c1	none
CN(CC(=O)Nc1ccccc1Oc1ccccc1)Cc1ccccc1F	EP2 mod 66.8 | EP2 confirm active
Cc1ccc(CNc2cc(C)nc3nc4ccccc4n23)cc1	none (no result: FXIa inh 1536, FXIIa inh 1536, Thrombin inh, KLK5 inh)
COc1ccc(-n2c(SCC(=O)Nc3ccccc3C(F)(F)F)nnc2-c2ccncc2)cc1	none (no result: FXIa inh 1536, FXIIa inh 1536, Thrombin inh, KLK5 inh)
CCOC(=O)c1c(NC(=O)c2cccs2)sc2c1CCCC2	none | EP2 confirm inactive
Cc1ccccc1CN(C)CC(=O)Nc1ccccc1Oc1ccccc1	EP2 mod 67.7 | EP2 confirm active
O=C(O)c1ccc(C(=O)c2ccccc2)c(C(=O)O)c1	none (no result: FXIa inh 1536, FXIIa inh 1536, Thrombin inh, KLK5 inh)
COc1ccc(S(=O)(=O)N(Cc2ccccc2)Cc2cc3cc(C)c(C)cc3[nH]c2=O)cc1	none (no result: FXIa inh 1536, FXIIa inh 1536, Thrombin inh, KLK5 inh)
N#CN=C1SCCS1	EP2 mod 66 | EP2 confirm inactive
O=C(/C=C/Nc1ccccc1O)c1ccco1	none
Cc1ccc(-n2nc3c(c2NC(=O)c2ccc(Br)o2)CSC3)c(C)c1	none | EP2 confirm inactive
c1ccc(-c2ccccc2-c2nc(-c3cccnc3)no2)cc1	EP2 mod 72 | EP2 confirm active
C=CCOc1c(Br)cc(/C=N/O)cc1OCC	none
C1CCc2nnc(-c3nnc4n3CCCCC4)n2CC1	none
O=c1nc(/C=C/c2ccccc2)cc(C(F)(F)F)[nH]1	none (no result: FXIa inh 1536, FXIIa inh 1536, Thrombin inh, KLK5 inh)
COC(=O)c1sc2ncn(Cc3cccc(Cl)c3)c(=O)c2c1C	none (no result: FXIa inh 1536, FXIIa inh 1536, Thrombin inh, KLK5 inh)
COCC(=O)Nc1sc2c(c1C(=O)OC)C(C(=O)OC)CC2 (stereo unspecified)	none
N#CC1=C(N)SC(N)=C(C#N)C1c1ccoc1	EP2 mod 68 | EP2 confirm inactive
CCOc1ccc(OCC)c(NC(=O)CN2CCN(c3cccc(C)c3)CC2)c1	EP2 mod 73 (no result: EP2 antag) | EP2 confirm active
c1ccc(CCc2ccccc2-c2nc(-c3cccnc3)no2)cc1	EP2 mod 82 | EP2 confirm active
Cc1ccc(/C=C/c2nc3ccccc3c(=O)n2CCc2ccccc2)cc1	EP2 mod 80.7 | EP2 confirm active
COc1cc2cc(Br)cc(Br)c2nc1C	EP2 mod 78 | EP2 confirm inactive
Cc1ccc(C)c(N=C2CCCN2Cc2ccccc2)c1C#N	EP2 mod 78 | EP2 confirm active
COc1cccc(/C(O)=C2/C(=O)C(=O)NC2c2ccc(O)c(OC)c2)c1 (stereo unspecified)	none (no result: FXIa inh 1536, FXIIa inh 1536, Thrombin inh, KLK5 inh)
NC(=O)CSc1nc(-c2ccccc2)c(-c2ccccc2)o1	EP2 mod 67 | EP2 confirm active
OC(Cc1ccccc1)(Cc1ccccc1)c1ccccc1	none (no result: FXIa inh 1536, FXIIa inh 1536, Thrombin inh, KLK5 inh) | EP2 confirm inactive
Cc1ccc(C(=O)N2N=C(c3ccccc3)CC2(O)C(F)(F)F)o1 (stereo unspecified)	EP2 mod 70.2 | EP2 confirm inactive
COCC(=O)Nc1sc2c(c1C(=O)OC)CCC(C)C2 (stereo unspecified)	EP2 mod 70! | EP2 confirm inactive
O=C(O)CN1CCCC1=Nc1ccccc1	none
CCOc1ccc2nc(SCC(=O)N3CCCc4ccccc43)sc2c1	none
CCOC(=O)c1c(-c2cccs2)csc1NC(=O)COC(=O)c1c(C)noc1C	EP2 mod 69.1 | EP2 confirm active
O=C(/C(=C/O)N=Nc1ccccc1)c1ccc(Cl)cc1	EP2 mod 73.1 | EP2 confirm active
CC[n+]1c(C)n(-c2ccccc2)c2ccc(-c3nc4ccccc4s3)cc21	none (no result: FXIa inh 1536, FXIIa inh 1536, Thrombin inh, KLK5 inh)
O=C(O)/C(=C\c1ccccc1)c1ccccc1	none
CCOC(=O)c1c(NC(=O)Cc2cccs2)sc2c1CCCC2	none
COc1ccc(-c2nnc3ccc(SCC(=O)Nc4nc5ccccc5s4)nn23)cc1OC	EP2 mod 66 | EP2 confirm inactive
COc1ccc(OC)c(CC(=O)N2CCCC(c3[nH]ncc3-c3cc(C)no3)C2)c1 (stereo unspecified)	none (no result: FXIa inh 1536, FXIIa inh 1536, Thrombin inh, KLK5 inh, EP2 antag)
CCc1ccccc1-n1c(SCC(=O)N2CCCC2)nnc1-c1ccccn1	none
O=C(c1ccco1)N1N=C(c2ccc(Br)cc2)CC1(O)C(F)(F)F (stereo unspecified)	EP2 mod 85.9 | EP2 confirm active

Screens from PubChem BioAssay.
